According to ChEMBL document CHEMBL5325511, “Discovery of N-(4-(Aminomethyl)phenyl)-5-methylpyrimidin-2-amine Derivatives as Potent and Selective JAK2 Inhibitors” (ACS Med Chem Lett, 2023):
Activity calls are given as the source filed them. The calls are words filed in the database; no cut-off is given here.

How the values were obtained:
[1] = target: T1, Receptor-type tyrosine-protein kinase FLT3 (Homo sapiens, UniProt P36888); test: Inhibition of FLT3 in human MOLM-13 cells; format: cell-based
T1 sequence (P36888 whole entry): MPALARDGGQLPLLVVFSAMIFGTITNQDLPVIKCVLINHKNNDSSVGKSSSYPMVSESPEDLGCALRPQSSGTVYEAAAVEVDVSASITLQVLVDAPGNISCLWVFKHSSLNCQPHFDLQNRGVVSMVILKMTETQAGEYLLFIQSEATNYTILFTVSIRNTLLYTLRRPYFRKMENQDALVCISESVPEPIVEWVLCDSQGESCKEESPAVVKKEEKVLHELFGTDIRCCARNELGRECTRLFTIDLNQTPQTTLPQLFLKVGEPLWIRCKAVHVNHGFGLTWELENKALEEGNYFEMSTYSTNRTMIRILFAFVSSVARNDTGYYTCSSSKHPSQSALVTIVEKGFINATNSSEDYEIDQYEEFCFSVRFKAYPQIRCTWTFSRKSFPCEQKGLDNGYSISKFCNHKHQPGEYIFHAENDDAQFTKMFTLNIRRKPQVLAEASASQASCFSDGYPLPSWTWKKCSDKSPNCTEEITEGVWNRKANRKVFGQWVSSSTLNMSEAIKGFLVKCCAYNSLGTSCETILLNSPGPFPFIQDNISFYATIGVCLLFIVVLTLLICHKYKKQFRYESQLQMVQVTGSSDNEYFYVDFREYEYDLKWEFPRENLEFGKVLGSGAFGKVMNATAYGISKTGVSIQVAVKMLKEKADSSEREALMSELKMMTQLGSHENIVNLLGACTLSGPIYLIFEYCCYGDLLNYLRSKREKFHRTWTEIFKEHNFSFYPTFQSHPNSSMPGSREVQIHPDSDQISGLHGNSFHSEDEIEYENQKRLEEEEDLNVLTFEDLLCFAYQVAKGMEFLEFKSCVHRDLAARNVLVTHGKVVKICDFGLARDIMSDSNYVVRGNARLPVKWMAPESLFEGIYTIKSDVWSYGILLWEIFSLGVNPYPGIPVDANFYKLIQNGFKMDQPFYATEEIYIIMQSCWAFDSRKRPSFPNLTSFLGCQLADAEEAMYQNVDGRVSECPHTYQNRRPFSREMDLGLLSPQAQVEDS
Method in brief: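 Cell proliferation assay. IC50 is the concentration that inhibits proliferation by 50%, taken from dose–response curves. Mean ± SEM of at least three independent experiments.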

[2] = target: T2, Tyrosine-protein kinase JAK3 (Homo sapiens, UniProt P52333); test: Inhibition of JAK3 (unknown origin) in presence of Mg/ATP mixture by [gamma p33]-ATP based radiometric assay
T2 sequence (P52333 whole entry): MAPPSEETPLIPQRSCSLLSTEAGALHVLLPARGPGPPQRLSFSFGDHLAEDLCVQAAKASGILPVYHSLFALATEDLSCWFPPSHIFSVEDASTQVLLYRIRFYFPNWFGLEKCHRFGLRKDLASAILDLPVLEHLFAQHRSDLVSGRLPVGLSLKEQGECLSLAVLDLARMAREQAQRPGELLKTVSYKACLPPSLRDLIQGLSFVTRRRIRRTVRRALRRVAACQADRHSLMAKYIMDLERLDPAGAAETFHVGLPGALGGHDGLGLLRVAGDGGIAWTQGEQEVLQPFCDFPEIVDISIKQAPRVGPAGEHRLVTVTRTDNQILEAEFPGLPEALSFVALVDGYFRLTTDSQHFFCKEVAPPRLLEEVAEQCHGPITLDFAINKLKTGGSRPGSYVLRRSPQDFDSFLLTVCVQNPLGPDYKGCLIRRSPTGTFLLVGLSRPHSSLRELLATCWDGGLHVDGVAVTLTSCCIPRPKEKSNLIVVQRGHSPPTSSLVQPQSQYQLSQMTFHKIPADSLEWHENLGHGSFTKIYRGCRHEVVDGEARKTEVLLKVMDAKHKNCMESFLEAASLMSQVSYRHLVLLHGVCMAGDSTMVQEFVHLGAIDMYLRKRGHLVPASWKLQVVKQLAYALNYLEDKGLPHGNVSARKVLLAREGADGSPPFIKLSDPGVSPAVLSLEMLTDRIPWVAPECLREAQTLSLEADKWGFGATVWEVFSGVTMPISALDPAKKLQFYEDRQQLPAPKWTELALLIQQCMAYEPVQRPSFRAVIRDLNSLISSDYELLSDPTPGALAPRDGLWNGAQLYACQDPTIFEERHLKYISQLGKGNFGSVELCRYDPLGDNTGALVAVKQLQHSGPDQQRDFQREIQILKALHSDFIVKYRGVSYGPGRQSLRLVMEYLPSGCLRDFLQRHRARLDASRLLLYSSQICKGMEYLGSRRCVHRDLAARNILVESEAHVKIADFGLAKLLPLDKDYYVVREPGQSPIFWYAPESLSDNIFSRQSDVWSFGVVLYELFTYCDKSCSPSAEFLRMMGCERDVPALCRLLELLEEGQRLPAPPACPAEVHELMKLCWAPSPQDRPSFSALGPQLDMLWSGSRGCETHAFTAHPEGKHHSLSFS

[3] = Tmax in Sprague-Dawley rat at 5 mg/kg, po measured upto 24 hrs by LC-MS/MS analysis; format: ADME, organism-based; settings: in vivo, po, 5 mg/kg, 24 h
Method in brief: (§1)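 Sprague–Dawley rats, n = 5 per group, dosed at 5 mg/kg as a solution in 2% ethanol and 1% Tween 80, pH 5.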

[4] = Half life in Sprague-Dawley rat at 5 mg/kg, po measured upto 24 hrs by LC-MS/MS analysis; format: ADME, organism-based; settings: in vivo, po, 5 mg/kg, 24 h
Method in brief: (§2)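 Sprague–Dawley rats, n = 5, dosed at 5 mg/kg as a solution in 2% ethanol and 1% Tween 80, pH 5.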

[5] = Clearance in Sprague-Dawley rat at 5 mg/kg, po measured upto 24 hrs by LC-MS/MS analysis; format: ADME, organism-based; settings: in vivo; method in brief: as §2
[6] = AUC(0 to t) in Sprague-Dawley rat at 5 mg/kg, po measured upto 24 hrs by LC-MS/MS analysis; format: ADME, organism-based; design: time < 24 hrs, dose 5 mg/kg, route po; settings: in vivo; method in brief: as §2
[7] = Oral bioavailability in Sprague-Dawley rat at 5 mg/kg measured upto 24 hrs by LC-MS/MS analysis; format: ADME, organism-based; settings: in vivo; method in brief: as §1
[8] = target: Tyrosine-protein kinase Lck (Homo sapiens) (UniProt P06239); test: Inhibition of LCK (unknown origin)
Tyrosine-protein kinase Lck (Homo sapiens), sequence (P06239 2-509 limits assumed): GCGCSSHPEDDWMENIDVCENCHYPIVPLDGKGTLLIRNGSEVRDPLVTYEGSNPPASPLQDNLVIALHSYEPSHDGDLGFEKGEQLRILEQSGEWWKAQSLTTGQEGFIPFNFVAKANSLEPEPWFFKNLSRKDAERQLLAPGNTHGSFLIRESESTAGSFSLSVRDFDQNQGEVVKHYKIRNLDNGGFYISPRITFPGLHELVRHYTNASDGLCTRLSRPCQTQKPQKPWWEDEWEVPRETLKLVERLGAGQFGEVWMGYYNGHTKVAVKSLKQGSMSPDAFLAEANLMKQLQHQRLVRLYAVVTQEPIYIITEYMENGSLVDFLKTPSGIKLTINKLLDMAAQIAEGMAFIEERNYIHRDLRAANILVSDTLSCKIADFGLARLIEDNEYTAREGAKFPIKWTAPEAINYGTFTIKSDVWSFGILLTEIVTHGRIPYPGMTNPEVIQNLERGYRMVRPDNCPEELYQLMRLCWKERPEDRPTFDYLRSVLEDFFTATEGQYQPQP
Method in brief: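 Kinase panel profiling (KinaseProfile, run by an outside contractor). The inhibitor was tested at 1 μM in duplicate against DMSO control. The value is % control, the percentage of kinase activity remaining.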

BaF3 [9] = test: Inhibition of JAK2/STAT signaling pathway in mouse BaF3 cells harbouring JAK2 V617F mutant assessed as reduction in STAT3 phosphorylation by Western blot analysis; format: cell-based; settings: dose 10-1000 nM
Method in brief: (§3)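 Ba/F3 JAK2V617F cells treated with compound at increasing concentrations. Phosphorylation levels of JAK2, STAT3, STAT5 and AKT assessed by Western blot.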

BaF3 [10] = test: Inhibition of JAK2/STAT signaling pathway in mouse BaF3 cells harbouring JAK2 V617F mutant assessed as reduction in AKT phosphorylation at 10 to 1000 nM by Western blot analysis; format: cell-based; settings: dose 10-1000 nM; method in brief: as §3

IC50 [1]: 583 nM
IC50 [2]: 273 nM
Tmax [3]: 1.4 h
t1/2 [4]: 5.2 h
CL [5]: 295 mL/min/kg
AUCt [6]: 3517.9 ng·h/mL
bioavailability [7]: 41.1%
inhibition [8]: Active
Compound: C=CS(=O)(=O)NCc1ccc(Nc2ncc(C)c(-c3cnn(C(C)C)c3)n2)cc1
inhibition (BaF3 [9]): Dose-Dependent Effect
inhibition (BaF3 [10]): Active
